Data set [1] can be described thus: NHP CSF-to-plasma Kp,uu experiment. The class given is in vivo, cynomolgus monkeys. The following applies: cynomolgus, cynomolgus monkey, intravenous. The method, boiled down: (§1)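 Cynomolgus monkeys (six total) received a three‐compound cassette in 10% captisol in sterile water as a 15 min IV infusion via saphenous or cephalic vein. Plasma (vena cava, K₂EDTA), lumbar CSF after euthanasia, and excised brain were taken from 2 animals per time point at about 17, 30 and 60 min after infusion start. Samples were quantified by LC‐MS/MS after protein precipitation, and Kp,uu was calculated from unbound concentrations.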

In a further data set the target is MDR1 (Homo sapiens, UniProt P08183). The experiment in a line: NIH MDR1-MDCKI transwell efflux assay. The data set is classed as in vitro ADME.
The nature of data set [2]: NHP brain-to-plasma and CSF-to-plasma Kp,uu time course experiment. The data set is classed as in vivo, cynomolgus monkeys. The note with it: IV infusion for 15 min. The method, boiled down: as §1
A short description of data set [3]: NHP brain-to-plasma Kp,uu experiment. The note with it: cynomolgus, cynomolgus monkey, intravenous. The class given is in vivo, cynomolgus monkeys. The method, boiled down: as §1
The next data set in a line: NHP brain tissue binding. The data set is classed as in vitro ADME. The following applies: monkey, brain homogenate. The method, boiled down:
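Brain was homogenized in PBS at 1:3 (w:v) and dialysed against PBS in a rapid equilibrium dialysis device for 18 h at 37°C, 5% CO₂, shaking at 150 rpm. Samples were matrix‐matched, precipitated with acetonitrile containing internal standard, and analysed by LC‐MS/MS. fu = receiver/donor peak‐area ratio, corrected for dilution factor 4.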

Data set [4] can be described thus: MDCK A-B passive permeability. The data set is classed as in vitro ADME, canine. The note with it: dog. Put shortly:
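MDCKII cells seeded at 60 000 cells/cm² on 1 µm pore transwell inserts and used on day 4. Test compound at 1 µM in HBSS added to donor, with 0.1% BSA in receiver. Donor sampled at 0 min; donor and receiver sampled at 90 min, 37°C, analysed by LC‐MS/MS. Papp = (dQ/dt)/(A×C0). Monolayer integrity confirmed by lucifer yellow A‐B <2%; recovery >70%.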

For data set [5], the target named is T1, breast cancer resistance protein (BCRP) (Homo sapiens, UniProt Q9UNQ0).
T1 sequence (Q9UNQ0 1-655): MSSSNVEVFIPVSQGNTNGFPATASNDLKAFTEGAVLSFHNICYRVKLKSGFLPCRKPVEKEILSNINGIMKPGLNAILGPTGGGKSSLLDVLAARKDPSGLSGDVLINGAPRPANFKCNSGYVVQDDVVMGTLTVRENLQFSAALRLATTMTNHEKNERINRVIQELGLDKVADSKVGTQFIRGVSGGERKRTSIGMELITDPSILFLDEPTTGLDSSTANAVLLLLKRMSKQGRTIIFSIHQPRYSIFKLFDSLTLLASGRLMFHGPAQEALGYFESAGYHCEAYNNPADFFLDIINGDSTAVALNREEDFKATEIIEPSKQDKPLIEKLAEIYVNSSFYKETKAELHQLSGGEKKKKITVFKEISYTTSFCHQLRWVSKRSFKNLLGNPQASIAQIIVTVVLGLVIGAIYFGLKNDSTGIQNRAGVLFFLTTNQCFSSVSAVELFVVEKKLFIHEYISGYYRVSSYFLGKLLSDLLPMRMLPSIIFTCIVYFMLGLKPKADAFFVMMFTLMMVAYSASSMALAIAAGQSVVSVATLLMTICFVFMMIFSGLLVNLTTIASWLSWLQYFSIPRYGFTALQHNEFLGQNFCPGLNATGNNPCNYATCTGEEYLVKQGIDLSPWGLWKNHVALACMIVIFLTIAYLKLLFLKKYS
Briefly: BCRP transwell efflux ratio. The class given is in vitro ADME. The following applies: B_A Papp (n = 3) / A_B Papp (n = 3).

For orientation: efflux ratio means a quotient of directional permeabilities that is used to spot active efflux. A word on the fraction unbound: it is free concentration divided by total concentration. A low value points to little free substance. In general, Papp A→B refers to the apparent permeability from the apical to the basolateral side of a cell layer.

Sequence of MDR1 (P08183 whole entry, the tested form may be a part): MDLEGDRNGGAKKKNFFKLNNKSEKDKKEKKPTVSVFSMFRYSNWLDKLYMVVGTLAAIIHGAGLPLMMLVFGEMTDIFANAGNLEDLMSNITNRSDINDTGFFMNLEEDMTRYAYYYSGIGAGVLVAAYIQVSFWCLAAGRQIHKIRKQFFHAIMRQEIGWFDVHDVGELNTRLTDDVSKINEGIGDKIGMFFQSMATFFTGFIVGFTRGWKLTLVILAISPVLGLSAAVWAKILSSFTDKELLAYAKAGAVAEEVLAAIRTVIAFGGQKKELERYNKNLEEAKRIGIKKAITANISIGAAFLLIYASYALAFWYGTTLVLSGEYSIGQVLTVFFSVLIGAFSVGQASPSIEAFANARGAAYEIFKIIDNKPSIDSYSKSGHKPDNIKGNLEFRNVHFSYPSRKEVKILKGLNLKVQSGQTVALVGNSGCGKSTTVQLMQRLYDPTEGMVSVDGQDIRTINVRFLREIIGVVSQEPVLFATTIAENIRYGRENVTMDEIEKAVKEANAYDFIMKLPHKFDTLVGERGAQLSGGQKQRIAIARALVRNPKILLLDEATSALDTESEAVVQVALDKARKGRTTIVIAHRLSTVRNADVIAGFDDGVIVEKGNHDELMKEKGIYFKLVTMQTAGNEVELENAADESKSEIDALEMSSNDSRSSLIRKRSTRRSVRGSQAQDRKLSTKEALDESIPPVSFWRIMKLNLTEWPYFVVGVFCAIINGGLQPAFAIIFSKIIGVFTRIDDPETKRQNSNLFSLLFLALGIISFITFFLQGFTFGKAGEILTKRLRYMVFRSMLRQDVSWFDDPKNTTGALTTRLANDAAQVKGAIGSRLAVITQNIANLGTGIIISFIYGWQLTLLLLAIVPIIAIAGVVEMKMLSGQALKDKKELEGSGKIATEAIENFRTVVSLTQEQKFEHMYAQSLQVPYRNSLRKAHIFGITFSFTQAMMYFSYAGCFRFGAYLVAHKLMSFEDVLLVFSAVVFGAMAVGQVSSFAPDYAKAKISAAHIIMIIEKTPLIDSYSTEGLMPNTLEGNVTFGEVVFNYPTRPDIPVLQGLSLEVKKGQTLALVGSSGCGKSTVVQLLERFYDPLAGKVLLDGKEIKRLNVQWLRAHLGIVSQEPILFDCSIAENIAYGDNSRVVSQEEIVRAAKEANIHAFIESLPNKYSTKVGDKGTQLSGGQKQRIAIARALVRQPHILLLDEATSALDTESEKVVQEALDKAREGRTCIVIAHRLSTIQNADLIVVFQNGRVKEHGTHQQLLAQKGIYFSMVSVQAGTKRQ

Take `Cc1cc(=O)n(-c2ccccc2)n1C` [Antipyrine]: the Kp uu at 1 h in data set [1] came out at 1. For the same compound, the MDR1/BCRP substrate classification result at MDR1 (ER of 3 as cutoff to classify substrates) is on record as “no MDR1/BCRP efflux transporter interactions”. In addition, the efflux ratio at 90 min, 1 µM on MDR1 (human, MDCK-MDR1) worked out at 1. The “Time for unbound brain concentration to reach equilibrium with unbound plasma concentration” value in data set [2] is given as ≤ 15 min. Besides, the “Time for lumbar CSF to equilibrate with plasma” value in data set [2] (lumbar CSF) is listed as ~ 1 h. The Kp uu in data set [3] stood at 0.96. The fraction unbound at 18 h in “NHP brain tissue binding” is ~1. The Papp A→B at 90 min, 1 µM in data set [4] amounted to 32.8 ± 9 ×10⁻⁶ cm/s. The “BCRP ER” value in data set [5] was found to be 0.9.
Consider `C=C[C@H]1C[N@@]2CC[C@H]1C[C@@H]2[C@@H](O)c1ccnc2ccc(OC)cc12` [quinidine], for which the “ER in NIH MDR1 assay relative to current MDR1 assay” value on MDR1 (NIH MDR1-MDCKI vs internal MDR1-MDCKII) was “more than 10 fold”.

For the origin of these results see publication PMC8929335 (Pharmacology Research & Perspectives, 2022).
